Screening results deposited in PubChem BioAssay by several laboratories.
Thrombin inh: blocks human thrombin protease activity. alpha-thrombin, Boc-VPR-AMC fluorogenic substrate cleavage. actives 0.26% (n = 220,000). inhibition, % at 5 µM. AID 1046;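 active means inhibition at or above 40%; inactive means inhibition below 40%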
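Material: human alpha-thrombin protein. Incubation: reaction at ambient temperature. Technique: fluorescence of released AMC, ex 355 nm, em 460 nm. Control set: no-compound enzyme wells and no-enzyme blanks. Also added: Boc-VPR-AMC substrate, 15 µM final. Buffer or medium: pH 7.5 Tris (50 mM) with NaCl 150 mM, Tween 20 0.05%.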
Furin inhibitor: blocks human furin protease activity | actives 0.061% (n = 220,000) | inhibition, % at 20 µM or 30 µM | purified furin, fluorogenic substrate cleavage | P09958; in the data active means inhibition above about 25%
HSV augment: HSV replication enhancement. HSV replication augmentation in cells, fold increase. maximum fold increase. actives 0.005% (n = 220,000). AID 1956; in the data active means maximum fold increase above about 1.5; tested in PC3 cells
FXIIa inh: inhibitors of human coagulation factor XIIa; P00748; purified FXIIa, Boc-QGR-AMC fluorogenic substrate, 2 h; inhibition, % at 5 µM; actives 0.3% (n = 220,000); in the data active means inhibition above about 40%
FXIa inh: inhibitors of human coagulation factor XIa. P03951. purified FXIa, Boc-Glu-Ala-Arg-AMC fluorogenic substrate. inhibition, % at 5 µM. actives 0.14% (n = 220,000). AID 798;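 active means inhibition of at least 40%; inactive means inhibition below 40%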;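 further: fluorescence of freed AMC excited at 355 nm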
KLK5 inh: blocks human kallikrein 5 protease activity; Q9Y337; recombinant hK5, fluorogenic AMC substrate cleavage; inhibition, % at 5 µM; actives 0.59% (n = 210,000); AID 873;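 active means inhibition of 40% or more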
Target sequence (Q9Y337 67-293 limits assumed): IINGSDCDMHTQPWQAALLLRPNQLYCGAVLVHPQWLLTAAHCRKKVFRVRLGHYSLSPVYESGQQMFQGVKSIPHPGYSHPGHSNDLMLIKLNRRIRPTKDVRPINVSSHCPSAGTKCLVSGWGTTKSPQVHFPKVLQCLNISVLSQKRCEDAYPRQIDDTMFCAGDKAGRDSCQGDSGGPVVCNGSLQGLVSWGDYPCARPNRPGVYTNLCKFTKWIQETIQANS
A number is an active result; 0 = inactive; - = not tested or not shown. In the library only some 1% were active in any assay of this set; here they are far more common.

SMILES	Thrombin inh	Furin inhibitor	HSV augment	FXIIa inh	FXIa inh	KLK5 inh
CN(C(=O)c1ccc(C#N)cc1)c1nnc(-c2cnccn2)s1	0	0	0	0	0	0
COc1ccc(-n2c(=O)c(NC(=O)c3ccccc3)c3n(c2=S)CCCCC3)cc1	0	0	0	0	0	0
CCCn1[nH]cc(SC)c(=O)c1=O	0	0	0	0	0	122
Cc1ccc(-c2cc(C(=O)Nc3ccc(S(=O)(=O)Nc4onc(C)c4C)cc3)c3ccccc3n2)cc1	0	0	0	0	0	0
O=C(CCC1CCCN(C(=O)C2(c3ccccc3)CC2)C1)N1CCN(c2ccccn2)CC1 (centres undefined)	96	0	0	0	0	0
CCc1ccc(NCCC(=O)c2ccc(Cl)cc2)cc1	0	0	0	0	0	0
Cc1ccc(S(=O)(=O)N2CCCC2C(=O)Nn2cnnc2)cc1 (centres undefined)	0	0	0	0	0	0
O=[N+]([O-])c1ccc(O)c(/C=N/n2c(CO)nc3ccccc32)c1	0	0	0	0	0	0
O=c1c2c3c(sc2n(CCN2CCCCC2)c(=O)n1Cc1ccco1)CCCCC3	0	0	0	0	0	44
O=C(NC1CCCC1)C(c1ccccn1)N(C(=O)c1csnn1)C1CC1 (centres undefined)	0	0	0	0	44.1	0
COc1cc(/C=C(/Sc2nnc(-c3ccc(F)cc3)o2)C(=O)O)ccc1OC(F)F	-	0	0	0	0	0
CC(=O)Nc1ccc(NC(=O)CSc2ncnn2-c2ccccc2)cc1	0	0	0	43	0	0
O=P(CCO)(c1ccccc1)c1ccccc1	0	0	0	-	0	0
Cc1cc(=O)oc2cc(OCCCN3C(=O)c4ccccc4C3=O)ccc12	0	0	0	0	0	0
Cc1nc(C)c(C(=O)NCCC(c2ccccc2)c2ccccc2)o1	0	0	0	0	0	0
CC(C)c1cc(C(=O)Nc2cccnc2)no1	0	0	0	0	0	44.7
CC(=O)NCCOc1nc(N(C)C)nc(N2CCCCC2)n1	0	0	0	0	0	0
Cc1cc(C)nc(SCC(=O)c2cc3ccccc3oc2=O)n1	0	0	0	0	0	0
CSc1ccccc1NC(=O)CN(C)Cc1cc(=O)n2ccsc2n1	0	0	0	0	0	0
CCn1ncc(NC(=S)Nc2ccc3c(c2)OCO3)c1C(N)=O	0	0	0	0	0	0
COC(=O)c1[nH]c(C)c(/C(O)=C2\C(=O)C(=O)N(CCN(C)C)C2c2cc(OC)ccc2OC)c1C (centres undefined)	0	0	0	0	0	0
Cc1occc(=O)c1OC(=O)Nc1ccc(Cl)c(Cl)c1	0	0	0	0	0	47
COc1ccc(S(N)(=O)=O)cc1C(N)=O	0	0	0	0	0	0
CC(C)(C)c1nnc(SCC(=O)c2ccccc2)n(N)c1=O	0	0	0	0	0	0
O=C(CCc1ccccc1)n1nc(-c2ccccc2)nc1NCc1ccco1	0	0	0	0	0	0
SMILES	Thrombin inh	Furin inhibitor	HSV augment	FXIIa inh	FXIa inh	KLK5 inh
Cc1ccc(NCCC(=O)c2ccc(Cl)cc2)cc1C	0	0	0	0	0	47
O=C(CN1C(=O)C2C3C=CC(C3)C2C1=O)NCc1ccc2c(c1)OCO2 (centres undefined)	0	27	0	0	0	0
Cc1ccc(C(=O)Oc2ccc(C(=O)COC(=O)C3CC(=O)N(Cc4ccco4)C3)cc2)cc1 (centres undefined)	0	0	0	0	0	0
CCOC(=O)CNC(=O)Cn1cnc2c(nnn2-c2cccc(Cl)c2)c1=O	0	0	0	43.4	0	0
CCOC(=O)C1(CC2CCCCO2)CCN(S(=O)(=O)c2ccsc2)CC1 (centres undefined)	0	0	0	0	0	0
CC(C)(C)C(=O)CSc1ncnc2c1cnn2-c1ccccc1	0	0	0	0	43	0
O=C(CSc1c2c(nc3ccccc13)CCCC2)NCc1ccco1	0	0	0	0	0	0
COC(=O)c1c(SCc2ccc(C#N)cc2)nc(=O)[nH]c1C	0	0	0	0	0	0
CCOC(=O)C1=C(CC)Nc2ccccc2N=C1NC(=O)CCN1C(=O)C2CCCCC2C1=O (centres undefined)	0	0	0	0	0	54
CC(=O)Nc1cccc(C(=O)/C=C/c2ccc(C)cc2)c1	0	0	0	0	0	61
CC1=CC(c2ccc(Cl)cc2)n2nc(N3C(=O)CCC3=O)nc2N1 (centres undefined)	0	0	0	0	0	0
CC(NC(=O)CSc1nc2ccc(N)cc2s1)c1ccccc1 (centres undefined)	0	0	0	0	0	0
Cc1ccccc1-n1ncc2c(SCC(=O)N3c4ccccc4CC3C)ncnc21 (centres undefined)	41	0	0	0	0	0
C=CCn1c(O)c(N=NC(=S)Nc2ccccc2F)c2cc(S(=O)(=O)N3CCOCC3)ccc21	0	0	0	54.8	0	0
Cn1c(/C(C#N)=C/C2CC=CCC2)nc2ccccc21 (centres undefined)	0	0	0	0	0	46.5
CNC(=O)c1cc(Cl)c(OC)c(OC)c1	0	0	0	0	0	0
CCN(CC)S(=O)(=O)c1cc(NC(=O)C(CC(C)C)NC(N)=O)ccc1C (centres undefined)	0	0	0	0	0	0
COc1ccc(-n2c(SCC(=O)Nc3cc(C)on3)nc3c(c2=O)SCC3)cc1	0	0	0	0	0	102
O=C(O)CC(=O)Nc1ccccc1C(=O)O	0	0	0	68.3	0	0
CCN(Cc1ccccc1)Cc1nnnn1Cc1ccccc1	0	0	0	0	0	0
COc1ccc(N2C(=O)CSC2c2cccc(OC)c2OC)cc1 (centres undefined)	42.3	0	0	0	0	0
O=C(CS)Nc1ccc2ccccc2c1	0	0	0	0	0	0
Fc1ccc(Oc2cnc3ccccc3n2)cc1	95.3	0	-	0	0	0
CC1CCc2c(sc(NC(=O)COC(=O)C3CCCO3)c2C#N)C1 (centres undefined)	45.2	0	0	0	0	0
Cc1nc(Sc2ccccc2)c(C#N)cc1-c1ccccc1	0	0	0	0	0	0
SMILES	Thrombin inh	Furin inhibitor	HSV augment	FXIIa inh	FXIa inh	KLK5 inh
COc1ccccc1NC(=O)N1CCCC1C(=O)NC1CCCCC1 (centres undefined)	53.6	0	0	0	0	0
CC1CCc2onc(C(=O)O)c2C1 (centres undefined)	0	0	0	0	0	0
COc1ccc(NC(=O)C2CCCCN2S(=O)(=O)c2ccc(F)cc2)cc1 (centres undefined)	0	0	0	0	0	53.4
CC(C)CC(=O)Nc1ccccc1N1CCCC1	0	0	0	0	0	71.6
C=CCOc1ccc2c(c1)c(=O)cc(C(=O)O)n2CC	0	0	0	0	0	0
CCC(=O)Nc1cccc(C(=O)/C=C/c2ccc(F)cc2)c1	0	0	0	0	0	0
CC(C)C(=O)Nc1ccc(C(=O)Nc2ccc(Br)cc2F)cc1	0	0	0	0	0	0
